Laboratory results from article PMC9463105 (Chemmedchem, 2022).

Legend:
[1] = biological target: T1, HCMV pUL89‐C (Human cytomegalovirus, UniProt P16732); test: In vitro pUL89‐C endonuclease assay; assay type: biochemical; conditions: for inhibition at 10 µM: read-out: Nuclease inhibition % at 10 μM; for IC50: IC50, dose response, duplicate
T1 sequence (P16732 418-674 limits assumed): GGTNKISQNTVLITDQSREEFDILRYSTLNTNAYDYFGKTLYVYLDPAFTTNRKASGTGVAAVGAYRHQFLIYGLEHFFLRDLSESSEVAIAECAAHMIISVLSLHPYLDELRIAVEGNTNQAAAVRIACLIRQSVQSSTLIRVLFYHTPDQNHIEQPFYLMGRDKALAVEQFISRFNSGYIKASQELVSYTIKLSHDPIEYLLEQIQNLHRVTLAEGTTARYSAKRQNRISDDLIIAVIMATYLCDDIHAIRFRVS

[2] = Cell viability assay; assay type: cell-based; conditions: human, HFF cells; for viability at 7 days, 10 µM: Cell‐based assays [at 10 μM] Cell viability %, triplicate, mean
[3] = tested on: HCMV ADCREGFP virus; test: HCMV replication assay; assay type: cell-based, Human cytomegalovirus (HCMV); conditions: HFF cells, triplicate, mean
[4] = biological target: T2, pUL89‐C (Human cytomegalovirus, UniProt P16732); test: pUL89‐C thermal shift assay; assay type: binding, Human cytomegalovirus (HCMV); conditions: 20 μM compound, compared to DMSO control
T2 sequence (P16732 418-674 limits assumed): T1 sequence (P16732 418-674 limits assumed)
How it was run: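 pUL89-C was expressed in E. coli and Ni-purified via a C-terminal His tag. Test compound (20 μM) was incubated with 4 μg of this protein in 5 mM MnCl2, 30 mM Tris pH 8, 50 mM NaCl for 25 min at room temperature, with 1% DMSO final. Sypro Orange was the dye. ΔTm is the mean derivative Tm vs DMSO vehicle, triplicates, with at least two independent determinations.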

inhibition at 10 µM [1] [%] | SMILES | viability at 7 days, 10 µM [2] [%] | IC50 [1] [µM] | CC50 at 7 days [2] [µM] | Cell‐based assays [at 10 μM] Inhibition % [3] | ΔTm (thermal shift) [4]
8.2 ± 1.9 | O=C(NCc1ccc(F)cc1)c1nc(-c2cccc(Cl)c2)c2cccnc2c1O [Compound 16e] | ≤ 70 |  |  |  | 
52 ± 3.6 | COc1cccc(-c2nc(C(=O)NCc3ccc(C)cc3)c(O)c3ncccc23)c1 [Compound 16b] | 76 ± 1.7 | 24 ± 5.4 | > 60 |  | 
17 ± 8.7 | O=C(NCc1ccc(F)cc1)c1nc(-c2ccccc2F)c2cccnc2c1O [Compound 16d] | ≤ 70 |  |  |  | 

Second part, the molecule before the results:

SMILES | inhibition at 10 µM [1] [%] | viability at 7 days, 10 µM [2] [%] | IC50 [1] [µM] | CC50 at 7 days [2] [µM] | Cell‐based assays [at 10 μM] Inhibition % [3] | ΔTm (thermal shift) [4]
O=C(O)c1nc(-c2ccc(C(F)(F)F)cc2)c2cccnc2c1O [Compound 14] | 19 ± 0.1 | 97 ± 0.9 |  |  |  | 
O=C(NCc1ccc(F)c(Cl)c1)c1nc(Cl)c2cccnc2c1O [Compound 15c] | 15 ± 2 | 100 ± 5.7 |  |  |  | 
O=C(NCc1ccc(Cl)c(Cl)c1)c1nc(Cl)c2cccnc2c1O [Compound 15b] | 33 ± 5.3 | 95 ± 1 | 13 ± 3.8 | > 50 |  | 
COCCNC(=O)c1nc(Cl)c2cccnc2c1O [Compound 15f] | 51 ± 14 | 96 ± 2.1 | 5.7 ± 0.39 |  | insignificant | 
Cc1ccc(CNC(=O)c2nc(Cl)c3cccnc3c2O)cc1 [Compound 15d] | 66 ± 13 | 96 ± 1.5 |  | > 50 |  | > 0
O=C(NCc1ccc(F)cc1)c1nc(Cl)c2cccnc2c1O [Compound 15a] | 49 ± 4.7 | 97 ± 2.3 | 4.3 ± 1.2 | 60 ± 2.4 |  | > 0
COC(=O)c1nc(Cl)c2cccnc2c1O [Compound 13] | 16 ± 2.5 | 96 ± 1 |  |  |  | 
Cc1ccc(CNC(=O)c2nc(-c3ccccc3)c3cccnc3c2O)cc1 [Compound 16a] | 71 ± 2.4 | 99 ± 2.6 |  | > 100 |  | > 0
Nc1nc(O)c2ncn(COC(CO)CO)c2n1 [Compound 1, ganciclovir, reference compound] |  |  |  | > 50 |  | 
